Assay outcomes from PubChem BioAssay.
TRPC4 agonist – opens the mouse TRPC4 cation channel | Q9QUQ5 | HEK293 TRPC4beta/mu-opioid, Fluo4 calcium fluorescence; active compounds read high | B-score at 10 µM | 0.49% of 310,000 active | AID 2237;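 active = B-score above 5 SD of library B-scores, and initial fluorescence ratio not above library mean plus 5 SD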;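 also: positive B-score marks a calcium rise read as TRPC4 activation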
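Material: TRPC4beta and mu-opioid receptor HEK293 stable cells | Incubation: 45 min room-temperature Fluo4 loading, 110 s read | Detection: Kinetic Fluo4 calcium fluorescence | Measure: Integrated baseline-normalised fluorescence ratio, converted to per-well B score | Benchmarks: Low control buffer alone, high control maximal DAMGO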
TRPC4 potent – allosteric potentiators of mouse TRPC4 channel; 0.42% of 310,000 active; AID 2227; HEK293 TRPC4beta/mu-opioid, DAMGO EC20, Fluo-4 Ca2+ flux; active compounds read high; Q9QUQ5; B-score at 10 µM;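 active = B-score of calcium response area above 5 SD of library B-scores, with initial fluorescence ratio within 5 SD of library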;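 also: B-score of integrated fluorescence ratio over time as area under calcium response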
TRPC6 inhibitor – mouse TRPC6 channel inhibition | Q61143 | HEK293-TRPC6, membrane potential dye, ACh-evoked depolarization; active compounds read low | B-score at 10 µM | 1.1% of 310,000 active;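 active = B-score under library mean minus 3 SD, initial fluorescence not abnormally high, positive integrated signal ratio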;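 also: B-score derived from integrated fluorescence ratio over the kinetic read; more negative B-score means stronger inhibition of depolarization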
TRPC4 block – blocks the mouse TRPC4 cation channel; HEK293 TRPC4beta/mu-opioid, DAMGO-evoked Fluo4 calcium flux; active compounds read low; Q9QUQ5; 0.39% of 300,000 active; B-score at 10 µM; AID 2247;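 active = B-score over 3 SD under the library average, no early fluorescence shift, positive overall ratio signal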
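Material: HEK293 cells with stable TRPC4beta plus mu-opioid receptor expression; probe or stimulus: DAMGO in two steps, submaximal then maximal; technique: Fluo4 calcium fluorescence by kinetic imaging, 5 s 1 Hz baseline; measure: integrated fluorescence ratio relative to baseline, converted to per-well B score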
TRPC6 act – activators of mouse TRPC6 channel | Q61143 | HEK293-TRPC6 membrane potential dye fluorescence; active compounds read high | B-score at 10 µM | 0.13% of 310,000 active | AID 2550;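 active = B-score of the integrated fluorescence ratio above library mean plus 3 SD, and starting fluorescence ratio within library mean plus 5 SD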;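 also: higher score means more depolarization so channel activation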
Kir21 block – Kir2.1 (mouse) channel inhibition | P35561 | HEK293-Kir2.1, FluxOR thallium flux fluorescence; active compounds read low | B-score at 10 µM | 0.85% of 310,000 active | AID 1672;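 active = fluorescence ratio B-score at or below minus 3 SD of library scores, with starting-brightness B-score within 2 SD, cut at about -4.2 in these data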;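 also: channel flux triggered by added potassium and thallium sulfate stimulus; B-score of peak minus minimum fluorescence over baseline after thallium stimulus; more negative B-score means stronger Kir2.1 block with less thallium influx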
An asterisk follows results filed as active. Hits are enriched below; roughly 3% of the tested compounds scored in any of these assays.

`COC(=O)CSc1nnc([C@H](Cc2ccccc2)NC(=O)OC(C)(C)C)o1` gave TRPC4 agonist inactive, TRPC4 potent inactive, TRPC6 inhibitor inactive, TRPC4 block inactive, TRPC6 act inactive and Kir21 block -0.16.
Screening CSC1=NC2(CCCCC2)C2=C(CCCC2)N1 returned TRPC4 agonist inactive, TRPC4 potent inactive, TRPC6 inhibitor inactive, TRPC4 block -6*, TRPC6 act inactive and Kir21 block -1.26.
`Cc1cc2[nH]c3ccccc3c2c(C)n1` gave TRPC4 agonist inactive, TRPC4 potent inactive, TRPC6 inhibitor inactive, TRPC4 block -7*, TRPC6 act inactive and Kir21 block -1.57.
`CC(CC(=O)Nc1ccccc1C(F)(F)F)c1ccccc1` (stereo unspecified) gave TRPC4 agonist inactive, TRPC4 potent inactive, TRPC6 inhibitor inactive, TRPC4 block inactive, TRPC6 act inactive and Kir21 block -1.1.
`CN(CCOc1ccccc1Cl)Cc1ccccc1` gave TRPC4 agonist inactive, TRPC4 potent inactive, TRPC6 inhibitor inactive, TRPC4 block inactive, TRPC6 act inactive and Kir21 block -0.62.
Screening Cc1coc2c1C(=O)C(=O)c1c-2ccc2c1CCCC2(C)C returned TRPC4 agonist inactive, TRPC4 potent inactive, TRPC6 inhibitor inactive, TRPC4 block inactive, TRPC6 act inactive and Kir21 block -1.31.
Screening CCCCN1C(=O)C(=O)N(CC(=O)Nc2cc(OCC)c(N3CCOCC3)cc2OCC)C1=O returned TRPC4 agonist inactive, TRPC4 potent 21*, TRPC6 inhibitor inactive, TRPC4 block inactive, TRPC6 act inactive and Kir21 block -0.26.
Screening CCC[C@H]1COCCS(=O)(=O)N1Cc1ccc(Br)cc1 returned TRPC4 agonist inactive, TRPC4 potent inactive, TRPC6 inhibitor inactive, TRPC4 block inactive, TRPC6 act inactive and Kir21 block -6.1*.
`Cc1ccc(S(=O)(=O)NCC2COc3ccccc3O2)cc1` (stereo unspecified) gave TRPC4 agonist inactive, TRPC4 potent inactive, TRPC6 inhibitor inactive, TRPC4 block inactive, TRPC6 act inactive and Kir21 block -1.92.
For CN(CCOc1ccc(Br)cc1)CC(O)c1ccccc1 (stereo unspecified) the results were TRPC4 agonist 149*, TRPC4 potent inactive, TRPC6 inhibitor inactive, TRPC4 block inactive, TRPC6 act inactive and Kir21 block -1.17.
COc1ccccc1CN(C)C(=O)c1sccc1-c1ccccc1 was read as TRPC4 agonist inactive, TRPC4 potent inactive, TRPC6 inhibitor inactive, TRPC4 block inactive, TRPC6 act inactive and Kir21 block -5.42*.
For CCOC(=O)c1cnc2c(C)c(Cl)ccc2c1NCCCN1CCOCC1 the results were TRPC4 agonist inactive, TRPC4 potent inactive, TRPC6 inhibitor inactive, TRPC4 block inactive, TRPC6 act inactive and Kir21 block 1.07.
O=C1CCN(Cc2ccccc2)CCN1[C@H](COc1ccccc1)Cc1ccccc1 was read as TRPC4 agonist 65*, TRPC4 potent inactive, TRPC6 inhibitor inactive, TRPC6 act inactive and Kir21 block -0.44.
Screening Cc1cccc(NC(=O)N2CCN(Cc3ccc4c(c3)OCO4)CC2)c1C returned TRPC4 agonist inactive, TRPC4 potent inactive, TRPC6 inhibitor inactive, TRPC4 block inactive, TRPC6 act inactive and Kir21 block -1.75.
For COc1ccccc1NS(=O)(=O)c1ccc(OC)c(OC)c1 the results were TRPC4 agonist inactive, TRPC4 potent inactive, TRPC6 inhibitor inactive, TRPC4 block inactive, TRPC6 act inactive and Kir21 block -2.73.
COc1ccc(C(=O)CCC(=O)Nc2cccc(Cl)c2)cc1 was read as TRPC4 agonist inactive, TRPC4 potent 18*, TRPC6 inhibitor inactive, TRPC4 block inactive, TRPC6 act inactive and Kir21 block 1.99.
